ChEMBL document CHEMBL1156192, “N-((1-benzyl-1H-1,2,3-triazol-4-yl)methyl)arylamide as a new scaffold that provides rapid access to antimicrotubule agents: synthesis and evaluation of antiproliferative activity against select cancer cell lines” (J Med Chem, 2010)
In brackets after ≈: the same amount, converted by molar mass. Activity calls are given as the source filed them. The rule behind the calls is not given here.

How the values were obtained:
[1] = tested on: HeLa; test: Change in cellular morphology of human HeLa cells assessed as interference in microtubule formation at 5 uM after 18 hrs by confocal microscopy; format: functional, cell-based
Outline: (§1)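 HeLa attached 3 h on cover slips, then 18 h with DMSO vehicle or 5 µM compound (0.05% DMSO final). Brief microtubule stabilizing buffer (PIPES pH 6.8), 0.5% glutaraldehyde fixation 10 min, NaBH4 quench, blocking; FITC anti-α-tubulin (1:50) with RNase A 2.5 h, then propidium iodide 50 µg/mL 15 min. Imaged by confocal microscopy.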

[2] = tested on: HeLa; test: Cell cycle arrest in human HeLa cells assessed as accumulation at M phase at 5 uM after 18 hrs by flow cytometry; format: functional, cell-based
Outline: (§2)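 HeLa in RPMI-1640 with 10% FBS, Pen-Strep; 8 x 10^5 cells in 4 mL dosed at 5 µM (0.05% DMSO final) for 18 h, triplicate. Harvested cells fixed in 70% ice-cold ethanol 1 h at -20 °C, RNase A treated 2 h, propidium iodide 50 µg/mL stained. DNA content by flow cytometry, 20,000 events, single cells gated on PI width vs area.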

[3] = tested on: HeLa; test: Cell cycle arrest in human HeLa cells assessed as accumulation at G2/G1 phase at 5 uM after 18 hrs by flow cytometry; format: functional; outline: as §2
[4] = tested on: U-937; test: Antiproliferative activity against human U937 cells by sulforhodamine B assay; format: functional, cell-based
Outline: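 U-937 cells in RPMI-1640 with 10% FBS and 1% Pen-Strep; 4 x 10^4 cells/well, compound in DMSO, replicates of 5, 72 h at 37 °C, 5% CO2. Fixed with cold TCA overnight at 4 °C. Stained 30 min with 0.057% SRB in 1% acetic acid; bound dye released in 10 mM Tris base, A510 read. Vehicle and cell-free wells set 100%/0% biomass; IC50 from logistic fit.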

[5] = tested on: HeLa; test: Cell cycle arrest in human HeLa cells assessed as accumulation at S phase at 5 uM after 18 hrs by flow cytometry; format: functional; outline: as §2
[6] = tested on: HeLa; test: Change in cellular morphology of human HeLa cells assessed as DNA condensation at 5 uM after 18 hrs using propidium-iodide staining by confocal microscopy; format: functional, cell-based; outline: as §1
[7] = Inhibition of tubulin polymerization at 10 uM
Outline: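 Tubulin added in PIPES pH 6.9 buffer with EGTA, MgCl2, 5% glycerol; compound at 10 µM final from DMSO. After 10 min on ice, GTP added, then polymerization followed by absorbance at 340 nm for 30 min at 37 °C. Paclitaxel and nocodazole at 10 µM final as controls.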

[8] = tested on: MCF7; test: Antiproliferative activity against human MCF7 cells after 72 hrs by crystal violet biomass reduction assay; format: functional, cell-based; settings: MCF7, 72 h
Outline: (§3)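 Cells grown in α-MEM with 5% FBS at 37 °C, 5% CO2; 2,500 cells/well allowed 24 h before compound in DMSO, triplicates, ≥5 concentrations, 72 h exposure. Biomass read by crystal violet staining, Triton X-100 elution, OD 595 nm. IC50 from dose-response as 50% reduction in net cell mass versus vehicle, corrected with no-cell background.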

[9] = tested on: HeLa; test: Change in cellular morphology of human HeLa cells assessed as microtubule disruption at 5 uM after 18 hrs using FITC-conjugated alpha-tubulin antibody by confocal microscopy; format: functional, cell-based; outline: as §1
[10] = tested on: HeLa; test: Cell cycle arrest in human HeLa cells assessed as accumulation at G2 phase at 5 uM after 18 hrs by flow cytometry; format: functional; outline: as §2
[11] = tested on: HeLa; test: Cell cycle arrest in human HeLa cells assessed as accumulation at G2/M cells at 5 uM after 18 hrs by flow cytometry; format: functional; outline: as §2
[12] = tested on: HeLa; test: Cell cycle arrest in human HeLa cells assessed as accumulation at G1 phase at 5 uM after 18 hrs by flow cytometry; format: functional; outline: as §2
[13] = tested on: MCF7; test: Antiproliferative activity against human MCF7 cells by crystal violet biomass reduction assay; format: functional, cell-based; settings: TDE = time-dependent effect; outline: as §3
[14] = tested on: Mycobacterium tuberculosis; test: Antimycobacterial activity against Mycobacterium tuberculosis H37Rv; format: functional

Compound | IC50 [4] | inhibition [7] | IC50 [8] | MIC [14] | also measured
O=C(NCc1cn(Cc2cccc(Oc3ccccc3)c2)nn1)c1ccccn1 | 580 nM | Active | 46 nM | – | Activity [1]: Active; Activity [2]: Active; Activity [3]: 2%; Activity [5]: 7.59%; Activity [6]: Active; Activity [9]: Active; Activity [10]: 90.72%; Activity [11]: >90%; Activity [12]: 0.86%; Activity [13]: tde
COc1ccc(C2=NC(C(=O)Nc3ccccc3O)CO2)cc1 (configuration not stated) | – | – | > 20000 nM | 13 µM (≈ 4.06 µg/mL) | –
O=C(OCc1ccccc1)[C@H]1COC(c2ccccc2OCc2ccccc2)=N1 | – | – | > 20000 nM | 4.2 µM (≈ 1.63 µg/mL) | –
COC(=O)Nc1nc2cc(C(=O)c3cccs3)ccc2[nH]1 | – | Active | – | – | –
O=C(NCc1cn(Cc2cccc(Oc3ccccc3)c2)nn1)c1ccccc1 | – | – | 245 nM | – | –
COc1cc2c(c(OC)c1OC)-c1ccc(OC)c(=O)cc1[C@@H](NC(C)=O)CC2 [COLCHICINE] | 8 nM | – | 13.4 nM | – | –
CCCCCCCCCCCCCCCC(=O)N(O)CCCC[C@H](NC(=O)[C@H]1COC(c2ccccc2O)=N1)C(=O)O[C@@H](C)CC(=O)N[C@H]1CCCCN(O)C1=O | – | – | – | 3.9 µM (≈ 3.13 µg/mL) | –
CC(=O)NCc1cn(Cc2cccc(Oc3ccccc3)c2)nn1 | 28000 nM | – | 6400 nM | – | Activity [3]: 1.87%; Activity [5]: 24.94%; Activity [10]: 17.26%; Activity [11]: inactive; Activity [12]: 53.85%
COc1cc2c(cc1O)CC[C@@H]1[C@@H]2CC[C@]2(C)[C@@H](O)CC[C@@H]12 [2-METHOXYESTRADIOL] | 2910 nM | – | 842 nM | – | –
CC(=O)O[C@H]1C(=O)[C@@]2(C)[C@H]([C@H](OC(=O)c3ccccc3)[C@]3(O)C[C@H](OC(=O)[C@H](O)[C@@H](NC(=O)c4ccccc4)c4ccccc4)C(C)=C1C3(C)C)[C@]1(OC(C)=O)CO[C@@H]1C[C@@H]2O | – | inactive | – | – | –
